Assays:
Blood = assay: Inhibition of A23187-induced TBX2 release in Sprague-Dawley rat whole blood; format: functional, tissue-based
Outline: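 Rat whole blood is stimulated with calcium ionophore A23187, and thromboxane B2 is the read-out (cPLA2α- and COX-1-dependent). IC50 is taken from at least two runs, each run the mean of triplicate assays.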

[1] = biological target: T1, Cytosolic phospholipase A2 (Homo sapiens, UniProt P47712); assay: Inhibition of human cytosolic PLA2alpha by GLU micelle assay
T1 sequence (P47712 whole entry): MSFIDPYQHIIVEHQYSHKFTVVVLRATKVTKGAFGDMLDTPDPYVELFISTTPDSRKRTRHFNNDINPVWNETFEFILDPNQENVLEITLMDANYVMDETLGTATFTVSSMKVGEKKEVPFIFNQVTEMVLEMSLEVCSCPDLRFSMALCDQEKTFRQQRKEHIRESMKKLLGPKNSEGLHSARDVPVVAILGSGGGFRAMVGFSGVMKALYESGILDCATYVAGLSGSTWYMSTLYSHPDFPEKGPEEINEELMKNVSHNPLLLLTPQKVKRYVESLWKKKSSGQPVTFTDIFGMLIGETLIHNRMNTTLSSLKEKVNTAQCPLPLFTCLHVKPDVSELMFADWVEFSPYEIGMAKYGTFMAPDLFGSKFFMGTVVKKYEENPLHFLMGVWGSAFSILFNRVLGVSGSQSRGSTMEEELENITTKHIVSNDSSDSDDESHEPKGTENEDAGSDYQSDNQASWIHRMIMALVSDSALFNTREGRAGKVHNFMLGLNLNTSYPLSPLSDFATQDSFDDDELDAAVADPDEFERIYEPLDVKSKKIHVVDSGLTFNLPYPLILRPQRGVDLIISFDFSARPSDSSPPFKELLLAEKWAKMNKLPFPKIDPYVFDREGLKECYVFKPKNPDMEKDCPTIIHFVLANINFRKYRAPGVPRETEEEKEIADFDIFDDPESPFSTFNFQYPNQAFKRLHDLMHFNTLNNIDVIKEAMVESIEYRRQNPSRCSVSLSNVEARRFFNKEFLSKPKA
Outline: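 Purified human cPLA2α with the substrate 7-hydroxycoumarinyl-γ-linolenate (GLU), presented in micelles containing a high concentration of detergent and lipid. IC50 is taken from at least two runs, each run the mean of duplicate assays.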

IC50 (Blood) [nM]	IC50 [1] [nM]	Compound
540		O=C(O)c1ccc(OCCc2c(CCNS(=O)(=O)CCn3cccn3)n(C(c3ccccc3)c3ccccc3)c3ccc(Cl)cc23)cc1
75	190	O=C(O)c1ccc(OCCc2c(CCNS(=O)(=O)CSc3ccccc3)n(C(c3ccccc3)c3ccccc3)c3ccc(Cl)cc23)cc1
530	390	O=C(O)c1ccc(OCCc2c(CCNS(=O)(=O)CCN3CCOCC3)n(C(c3ccccc3)c3ccccc3)c3ccc(Cl)cc23)cc1
1500	410	O=C(O)c1ccc(OCCc2c(CCNS(=O)(=O)CCn3cncn3)n(C(c3ccccc3)c3ccccc3)c3ccc(Cl)cc23)cc1
140	200	O=C(O)c1ccc(OCCc2c(CCNS(=O)(=O)CSc3cc(Cl)cc(Cl)c3)n(C(c3ccccc3)c3ccccc3)c3ccc(Cl)cc23)cc1
77	220	CC1CCCN1CCS(=O)(=O)NCCc1c(CCOc2ccc(C(=O)O)cc2)c2cc(Cl)ccc2n1C(c1ccccc1)c1ccccc1 (stereo not drawn)
70	170	O=C(O)c1ccc(OCCc2c(CCNS(=O)(=O)CSc3ccc(F)c(Cl)c3)n(C(c3ccccc3)c3ccccc3)c3ccc(Cl)cc23)cc1
240	330	COc1ccc(OC)c(SCS(=O)(=O)NCCc2c(CCOc3ccc(C(=O)O)cc3)c3cc(Cl)ccc3n2C(c2ccccc2)c2ccccc2)c1
5000	750	O=C(O)c1ccc(OCCc2c(CCNS(=O)(=O)CCN3CCNC3=S)n(C(c3ccccc3)c3ccccc3)c3ccc(Cl)cc23)cc1
280	760	Cc1cnn(CCS(=O)(=O)NCCc2c(CCOc3ccc(C(=O)O)cc3)c3cc(Cl)ccc3n2C(c2ccccc2)c2ccccc2)c1
110		O=C(O)c1ccc(OCCc2c(CCNS(=O)(=O)Cc3ccc(Cl)c(Cl)c3)n(C(c3ccccc3)c3ccccc3)c3ccc(Cl)cc23)cc1 [ECOPLADIB]
120		O=C(O)c1ccc(OCCc2c(CCNS(=O)(=O)Cc3ccccc3)n(C(c3ccccc3)c3ccccc3)c3ccc(Cl)cc23)cc1
5800		O=C(O)c1ccc(OCCc2c(CCNS(=O)(=O)CCn3ccnc3)n(C(c3ccccc3)c3ccccc3)c3ccc(Cl)cc23)cc1
320		O=C(O)c1ccc(OCCc2c(CCNS(=O)(=O)CCN3CCSC3)n(C(c3ccccc3)c3ccccc3)c3ccc(Cl)cc23)cc1

More lines, now with the values behind:

Compound	IC50 (Blood) [nM]	IC50 [1] [nM]
CC1CCCC(C)N1CCS(=O)(=O)NCCc1c(CCCc2ccc(C(=O)O)cc2)c2cc(Cl)ccc2n1C(c1ccccc1)c1ccccc1 (stereo not drawn)	50	
Cc1cccc(C)c1CS(=O)(=O)NCCc1c(CCCc2ccc(C(=O)O)cc2)c2cc(Cl)ccc2n1C(c1ccccc1)c1ccccc1	30	10
COC[C@@H]1CCCN1CCS(=O)(=O)NCCc1c(CCOc2ccc(C(=O)O)cc2)c2cc(Cl)ccc2n1C(c1ccccc1)c1ccccc1	330	250
O=C(O)c1ccc(OCCc2c(CCNS(=O)(=O)CCN3CCC(O)CC3)n(C(c3ccccc3)c3ccccc3)c3ccc(Cl)cc23)cc1	1300	350
C[C@@H]1CCC[C@H](C)N1CCS(=O)(=O)NCCc1c(CCOc2ccc(C(=O)O)cc2)c2cc(Cl)ccc2n1C(c1ccccc1)c1ccccc1	100	250
O=C(O)c1ccc(CCCc2c(CCNS(=O)(=O)Cc3ccccc3CN3CCOCC3)n(C(c3ccccc3)c3ccccc3)c3ccc(Cl)cc23)cc1	20	
CC1CN(CCS(=O)(=O)NCCc2c(CCOc3ccc(C(=O)O)cc3)c3cc(Cl)ccc3n2C(c2ccccc2)c2ccccc2)CC(C)N1 (stereo not drawn)	> 10000	
CC1C(=O)NCCN1CCS(=O)(=O)NCCc1c(CCOc2ccc(C(=O)O)cc2)c2cc(Cl)ccc2n1C(c1ccccc1)c1ccccc1 (stereo not drawn)	480	
CN(C)C1CCN(CCS(=O)(=O)NCCc2c(CCOc3ccc(C(=O)O)cc3)c3cc(Cl)ccc3n2C(c2ccccc2)c2ccccc2)C1 (stereo not drawn)	> 1250	
O=C(O)c1ccc(CCCc2c(CCNS(=O)(=O)Cc3ccccc3CO)n(C(c3ccccc3)c3ccccc3)c3ccc(Cl)cc23)cc1	28	
CC(=O)N1CCN(CCS(=O)(=O)NCCc2c(CCOc3ccc(C(=O)O)cc3)c3cc(Cl)ccc3n2C(c2ccccc2)c2ccccc2)CC1	240	
